Test results from ChEMBL document CHEMBL4402551 (Eur J Med Chem, 2020).
The source made the active and inactive calls. The calls are words filed in the database; no cut-off is given here.

How the values were obtained:
[1] = Cytotoxicity against CEF after 48 hrs by CCK8 assay; parameters: species or system Gallus gallus; conditions: chicken, CEF cells
Outline: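 Uninfected chicken embryo fibroblasts are given compound, serially diluted 3-fold in DMEM with 1% FBS from a DMSO stock, at 37 °C and 5% CO2 for 48 h. Viability is read as A450 after 90 min with CCK-8 at 37 °C. CC50 is derived as for EC50.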

Influenza A virus [2] = test: Antiviral activity against Influenza A virus (A/goose/Guangdong/SH7/2013(H5N1)) infected in chicken embryo fibroblasts assessed as protection against virus-induced cytopathic effect incubated for 48 hrs by CCK8 assay; type: functional, organism-based
Influenza A virus [3] = test: Antiviral activity against Influenza A virus (A/Chicken/Hebei/LZF/2014(H5N2)) infected in chicken embryonated eggs assessed as protection against virus-induced chicken embryo death at 2.5 to 0.156 mM incubated with virus for 1 hr followed by inoculation and measured after 72 hrs; type: functional, organism-based
Influenza A virus [4] = test: Antiviral activity against Influenza A virus (A/Chicken/Hebei/LZF/2014(H5N2)) infected in chicken embryo fibroblasts assessed as protection against virus-induced cytopathic effect incubated for 48 hrs by CCK8 assay; type: functional, organism-based
Influenza A virus [5] = test: Antiviral activity against Influenza A virus (A/Chicken/China/415/2013 (H9N2)) infected in chicken embryonated eggs assessed as chicken embryo survival at 10 to 0.625 mM incubated with virus for 1 hr followed by inoculation and measured after 72 hrs relative to control; type: functional
Influenza A virus [6] = test: Antiviral activity against Influenza A virus (A/Duck/Guangdong/674/2014(H5N6)) infected in chicken embryo fibroblasts assessed as protection against virus-induced cytopathic effect incubated for 48 hrs by CCK8 assay; type: functional, organism-based
[7] = Inhibition of Influenza A virus (A/Duck/Guangdong/674/2014(H5N6)) Neuraminidase N6 preincubated for 10 mins followed by MUNANA substrate addition and measured after 40 mins by fluorescence method
Influenza A virus [8] = test: Antiviral activity against Influenza A virus (A/Chicken/Hebei/LZF/2014(H5N2)) infected in chicken embryonated eggs assessed as chicken embryo survival at 10 mM incubated with virus for 1 hr followed by inoculation and measured after 72 hrs relative to control; type: functional
Influenza A virus [9] = test: Antiviral activity against Influenza A virus (A/Chicken/China/415/2013 (H9N2)) infected in chicken embryonated eggs assessed as chicken embryo survival at 10 to 0.156 mM incubated with virus for 1 hr followed by inoculation and measured after 72 hrs relative to control; type: functional

Row | Compound | IC50 [7] [µM] | also measured
1 | CCC(CC)O[C@@H]1C=C(C(=O)O)C[C@H](N)[C@H]1NC(C)=O [OSELTAMIVIR CARBOXYLATE] | 0.018 | CC50 at 48 h [1]: > 1000 µM; EC50 (Influenza A virus [2]): 0.22 µM; Activity (Influenza A virus [3]): inactive; EC50 (Influenza A virus [4]): 0.18 µM; Activity (Influenza A virus [5]): >80%; EC50 (Influenza A virus [6]): 0.43 µM; Activity (Influenza A virus [8]): 80%
2 | CCC(CC)O[C@@H]1C=C(C(=O)NCc2cn(Cc3ccccc3Cl)nn2)C[C@H](N)[C@H]1NC(C)=O | 0.13 | CC50 at 48 h [1]: > 1000 µM; EC50 (Influenza A virus [2]): 3.32 µM; EC50 (Influenza A virus [4]): 0.47 µM; EC50 (Influenza A virus [6]): 8.6 µM
3 | CCC(CC)O[C@@H]1C=C(C(=O)NCc2cn(Cc3cccc(Cl)c3)nn2)C[C@H](N)[C@H]1NC(C)=O | 2.56 | 
4 | CCC(CC)O[C@@H]1C=C(C(=O)NCc2cn(C3CCCCC3)nn2)C[C@H](N)[C@H]1NC(C)=O | 2.01 | 
5 | CCC(CC)O[C@@H]1C=C(C(=O)NCc2cn(CC(=O)N3CCCC3)nn2)C[C@H](N)[C@H]1NC(C)=O | 1.4 | 
6 | CCC(CC)O[C@@H]1C=C(C(=O)NCc2cn(Cc3ccc(-c4ccccc4)cc3)nn2)C[C@H](N)[C@H]1NC(C)=O | 2.2 | 
7 | CCC(CC)O[C@@H]1C=C(C(=O)NC(C)(C)c2cn([C@H]3C[C@H](n4cc(C)c(=O)[nH]c4=O)O[C@@H]3CO)nn2)C[C@H](N)[C@H]1NC(C)=O | 0.58 | CC50 at 48 h [1]: > 1000 µM; EC50 (Influenza A virus [2]): 6.28 µM; EC50 (Influenza A virus [4]): 0.53 µM; EC50 (Influenza A virus [6]): > 20 µM
8 | CCC(CC)O[C@@H]1C=C(C(=O)NC(C)(C)c2cn(Cc3ccc(Br)cc3)nn2)C[C@H](N)[C@H]1NC(C)=O | > 10 | 
9 | CCC(CC)O[C@@H]1C=C(C(=O)NCc2cn(Cc3ccc(F)cc3)nn2)C[C@H](N)[C@H]1NC(C)=O | 3.2 | 
10 | CCC(CC)O[C@@H]1C=C(C(=O)NCCc2cn(Cc3ccc([N+](=O)[O-])cc3)nn2)C[C@H](N)[C@H]1NC(C)=O | 7.6 | 
11 | CCC(CC)O[C@@H]1C=C(C(=O)NCCc2cn(Cc3ccc(Br)cc3)nn2)C[C@H](N)[C@H]1NC(C)=O | > 10 | 
12 | CCC(CC)O[C@@H]1C=C(C(=O)NCc2cn(Cc3ccc(C)cc3)nn2)C[C@H](N)[C@H]1NC(C)=O | 5.5 | 
13 | CCC(CC)O[C@@H]1C=C(C(=O)NCc2cn(Cc3ccccc3[N+](=O)[O-])nn2)C[C@H](N)[C@H]1NC(C)=O | > 10 | 
14 | CCC(CC)O[C@@H]1C=C(C(=O)NCCc2cn([C@H]3C[C@H](n4cc(C)c(=O)[nH]c4=O)O[C@@H]3CO)nn2)C[C@H](N)[C@H]1NC(C)=O | > 10 | 
15 | CCC(CC)O[C@@H]1C=C(C(=O)NCc2cn(Cc3ccc(Br)cc3)nn2)C[C@H](N)[C@H]1NC(C)=O | 0.16 | CC50 at 48 h [1]: > 1000 µM; EC50 (Influenza A virus [2]): 2.45 µM; Activity (Influenza A virus [3]): inactive; EC50 (Influenza A virus [4]): 0.43 µM; Activity (Influenza A virus [9]): >80%; EC50 (Influenza A virus [6]): 2.8 µM; Activity (Influenza A virus [8]): 20%
16 | CCC(CC)O[C@@H]1C=C(C(=O)NCc2cn(CCc3ccc(Br)cc3)nn2)C[C@H](N)[C@H]1NC(C)=O | 6.34 | 
17 | CCC(CC)O[C@@H]1C=C(C(=O)NCc2cn(Cc3ccccc3Br)nn2)C[C@H](N)[C@H]1NC(C)=O | > 10 | 
18 | CCC(CC)O[C@@H]1C=C(C(=O)NCc2cn([C@H]3C[C@H](n4cc(C)c(=O)[nH]c4=O)O[C@@H]3CO)nn2)C[C@H](N)[C@H]1NC(C)=O | 0.29 | 
19 | CCC(CC)O[C@@H]1C=C(C(=O)NCc2cn(Cc3cccc([N+](=O)[O-])c3)nn2)C[C@H](N)[C@H]1NC(C)=O | 2.85 | 
20 | CCC(CC)O[C@@H]1C=C(C(=O)NCc2cn(Cc3ccccc3)nn2)C[C@H](N)[C@H]1NC(C)=O | 1 | 
21 | CCC(CC)O[C@@H]1C=C(C(=O)NCc2cn(Cc3ccc(Cl)c(F)c3)nn2)C[C@H](N)[C@H]1NC(C)=O | 2.8 | 
22 | CCC(CC)O[C@@H]1C=C(C(=O)NCc2cn(CC(=O)N3CCOCC3)nn2)C[C@H](N)[C@H]1NC(C)=O | 0.79 | CC50 at 48 h [1]: > 1000 µM; EC50 (Influenza A virus [2]): 3.1 µM; EC50 (Influenza A virus [4]): 1 µM; EC50 (Influenza A virus [6]): 3.78 µM
23 | CCC(CC)O[C@@H]1C=C(C(=O)NC(C)(C)c2cn(Cc3ccc([N+](=O)[O-])cc3)nn2)C[C@H](N)[C@H]1NC(C)=O | > 10 | 
24 | CCC(CC)O[C@@H]1C=C(C(=O)NCc2cn(Cc3cccc(F)c3)nn2)C[C@H](N)[C@H]1NC(C)=O | 2 | 
25 | CCC(CC)O[C@@H]1C=C(C(=O)NCc2cn(CCc3ccccc3)nn2)C[C@H](N)[C@H]1NC(C)=O | 0.57 | 
26 | CCC(CC)O[C@@H]1C=C(C(=O)NCc2cn(CSc3ccccc3)nn2)C[C@H](N)[C@H]1NC(C)=O | 4.59 | 
27 | CCC(CC)O[C@@H]1C=C(C(=O)NCc2cn(Cc3ccc([N+](=O)[O-])cc3)nn2)C[C@H](N)[C@H]1NC(C)=O | 1.17 | 
